# ChEMBL document CHEMBL4689842, “EUbOPEN Chemogenomics Library wave 1” (2021)
# Experiments:
# U2OS [1] = experiment: Incucyte cell viability with U2OS; format: toxicity, cell-based; details: human, 10 µM, compound concentration 10 uM; also: filed as whole numbers so only -1 and 0 and 1 occur
# U2OS [2] = experiment: Multiplex assay against U2OS; format: toxicity, cell-based; details: human
# How it was run: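 Cells were classed with CellPathfinder machine-learning gating, first as Hoechst high-intensity objects or normal cells, then (normal cells) as healthy, pyknosed or fragmented nuclei, and finally (pyknosed cells) as mitotic or apoptotic. Staining of live cells at seeding used Hoechst33342, BioTracker Green Microtubule Cytoskeleton Dye, MitoTracker Red and Annexin V Alexa Fluor 680, with imaging on a CQ1 microscope at 37°C and 5% CO2 after compound addition. Tubulin, mitochondrial-mass and membrane-permeability phenotypes are per cents of healthy-nucleus cells.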
# [3] = 12 h, 1 µM, compound concentration 1 uM, replicate 1
# [4] = 12 h, 1 µM, compound concentration 1 uM, replicate 2
# [5] = 12 h, 10 µM, compound concentration 10 uM, replicate 1
# [6] = 12 h, 10 µM, compound concentration 10 uM, replicate 2
# [7] = 24 h, 1 µM, compound concentration 1 uM, replicate 1
# [8] = 24 h, 1 µM, compound concentration 1 uM, replicate 2
# [9] = 24 h, 10 µM, compound concentration 10 uM, replicate 1
# [10] = 24 h, 10 µM, compound concentration 10 uM, replicate 2
smiles,measurement,setting,value
CCOc1cc2ncc(C#N)c(Nc3ccc(OCc4cccc(F)c4)c(Cl)c3)c2cc1NC(=O)/C=C/CN(C)C [HKI-357],Growth Rate,"U2OS [1]; 0 h, replicate number 2, timepoint 0 hours",0
same,Growth Rate,"U2OS [1]; 6 h, replicate number 1, timepoint 6 hours",0
same,Growth Rate,"U2OS [1]; 12 h, replicate number 1, timepoint 12 hours",0
same,Growth Rate,"U2OS [1]; 18 h, replicate number 1, timepoint 18 hours",0
same,Growth Rate,"U2OS [1]; 24 h, replicate number 1, timepoint 24 hours",0
same,Population Apoptotic (%),U2OS [2]; [3],58%
same,Population Fragmented Nuclei (%),U2OS [2]; [3],5%
same,Population Healthy Nuclei (%),U2OS [2]; [3],86%
same,Population Hoechst High Intensity Objects (%),U2OS [2]; [3],1%
same,Population Membrane Permeable-Phenotype (%),U2OS [2]; [3],21%
same,Population Mitochondria Different-Phenotype (%),U2OS [2]; [3],12%
same,Population Mitotic Cells (%),U2OS [2]; [3],41%
same,Population Normal (%),U2OS [2]; [3],98%
same,Population Pyknosed Nuclei (%),U2OS [2]; [3],8%
same,Population Tubulin-Different-Phenotype (%),U2OS [2]; [3],14%
same,Total Cell Count,U2OS [2]; [3],156
same,Population Apoptotic (%),U2OS [2]; [4],25%
same,Population Fragmented Nuclei (%),U2OS [2]; [4],11%
same,Population Healthy Nuclei (%),U2OS [2]; [4],84%
same,Population Hoechst High Intensity Objects (%),U2OS [2]; [4],16%
same,Population Membrane Permeable-Phenotype (%),U2OS [2]; [4],19%
same,Population Mitochondria Different-Phenotype (%),U2OS [2]; [4],25%
same,Population Mitotic Cells (%),U2OS [2]; [4],75%
same,Population Normal (%),U2OS [2]; [4],83%
same,Population Pyknosed Nuclei (%),U2OS [2]; [4],4%
same,Population Tubulin-Different-Phenotype (%),U2OS [2]; [4],21%
same,Total Cell Count,U2OS [2]; [4],141
same,Population Apoptotic (%),U2OS [2]; [5],56%
same,Population Fragmented Nuclei (%),U2OS [2]; [5],13%
same,Population Healthy Nuclei (%),U2OS [2]; [5],69%
same,Population Hoechst High Intensity Objects (%),U2OS [2]; [5],5%
same,Population Membrane Permeable-Phenotype (%),U2OS [2]; [5],43%
same,Population Mitochondria Different-Phenotype (%),U2OS [2]; [5],33%
same,Population Mitotic Cells (%),U2OS [2]; [5],43%
same,Population Normal (%),U2OS [2]; [5],94%
same,Population Pyknosed Nuclei (%),U2OS [2]; [5],16%
same,Population Tubulin-Different-Phenotype (%),U2OS [2]; [5],95%
same,Total Cell Count,U2OS [2]; [5],210
same,Population Apoptotic (%),U2OS [2]; [6],69%
same,Population Fragmented Nuclei (%),U2OS [2]; [6],20%
same,Population Healthy Nuclei (%),U2OS [2]; [6],65%
same,Population Hoechst High Intensity Objects (%),U2OS [2]; [6],12%
same,Population Membrane Permeable-Phenotype (%),U2OS [2]; [6],31%
same,Population Mitochondria Different-Phenotype (%),U2OS [2]; [6],39%
same,Population Mitotic Cells (%),U2OS [2]; [6],30%
same,Population Normal (%),U2OS [2]; [6],87%
same,Population Pyknosed Nuclei (%),U2OS [2]; [6],13%
same,Population Tubulin-Different-Phenotype (%),U2OS [2]; [6],88%
same,Total Cell Count,U2OS [2]; [6],119
same,Population Apoptotic (%),U2OS [2]; [7],32%
same,Population Fragmented Nuclei (%),U2OS [2]; [7],7%
same,Population Healthy Nuclei (%),U2OS [2]; [7],82%
same,Population Hoechst High Intensity Objects (%),U2OS [2]; [7],2%
same,Population Membrane Permeable-Phenotype (%),U2OS [2]; [7],23%
same,Population Mitochondria Different-Phenotype (%),U2OS [2]; [7],16%
same,Population Mitotic Cells (%),U2OS [2]; [7],67%
same,Population Normal (%),U2OS [2]; [7],97%
same,Population Pyknosed Nuclei (%),U2OS [2]; [7],10%
same,Population Tubulin-Different-Phenotype (%),U2OS [2]; [7],17%
same,Total Cell Count,U2OS [2]; [7],172
same,Population Apoptotic (%),U2OS [2]; [8],45%
same,Population Fragmented Nuclei (%),U2OS [2]; [8],9%
same,Population Hoechst High Intensity Objects (%),U2OS [2]; [8],7%
same,Population Membrane Permeable-Phenotype (%),U2OS [2]; [8],10%
same,Population Mitochondria Different-Phenotype (%),U2OS [2]; [8],23%
same,Population Mitotic Cells (%),U2OS [2]; [8],54%
same,Population Normal (%),U2OS [2]; [8],92%
same,Population Pyknosed Nuclei (%),U2OS [2]; [8],8%
same,Population Tubulin-Different-Phenotype (%),U2OS [2]; [8],27%
same,Total Cell Count,U2OS [2]; [8],154
same,Population Apoptotic (%),U2OS [2]; [9],84%
same,Population Fragmented Nuclei (%),U2OS [2]; [9],8%
same,Population Healthy Nuclei (%),U2OS [2]; [9],68%
same,Population Hoechst High Intensity Objects (%),U2OS [2]; [9],4%
same,Population Membrane Permeable-Phenotype (%),U2OS [2]; [9],32%
same,Population Mitochondria Different-Phenotype (%),U2OS [2]; [9],58%
same,Population Mitotic Cells (%),U2OS [2]; [9],15%
same,Population Normal (%),U2OS [2]; [9],95%
same,Population Pyknosed Nuclei (%),U2OS [2]; [9],23%
same,Population Tubulin-Different-Phenotype (%),U2OS [2]; [9],81%
same,Total Cell Count,U2OS [2]; [9],272
same,Population Apoptotic (%),U2OS [2]; [10],86%
same,Population Healthy Nuclei (%),U2OS [2]; [10],74%
same,Population Hoechst High Intensity Objects (%),U2OS [2]; [10],12%
same,Population Membrane Permeable-Phenotype (%),U2OS [2]; [10],23%
same,Population Mitochondria Different-Phenotype (%),U2OS [2]; [10],69%
same,Population Mitotic Cells (%),U2OS [2]; [10],13%
same,Population Normal (%),U2OS [2]; [10],87%
same,Population Pyknosed Nuclei (%),U2OS [2]; [10],17%
same,Population Tubulin-Different-Phenotype (%),U2OS [2]; [10],84%
same,Total Cell Count,U2OS [2]; [10],141
